Consider 12 compounds from ChEMBL document CHEMBL4041514, “From pyrrolidinyl-benzodioxane to pyrrolidinyl-pyridodioxanes, or from unselective antagonism to selective partial agonism at α4β2 nicotinic acetylcholine receptor” (Eur J Med Chem, 2017).

Activity calls are given as the source filed them. No cut-off for these calls is given here.

Assay [1] is described as follows: Selectivity ratio of Ki for displacement of [3H]epibatidine from human alpha3beta4 nAChR expressed in HEK293 cells to Ki for displacement of [3H]epibatidine from rat cerebral cortex membrane alpha4beta2* nAChR. The assay is classed as cell-based. An outline of the steps:
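[3H]-epibatidine competition binding on native rat cerebral cortex membranes (α4β2*) and on membranes of HEK cells transiently transfected with human α3β4. Kd and Ki came from three saturation and three competition experiments each, fitted by nonlinear least squares (LIGAND) with F test. The ratio is α3β4 Ki divided by α4β2 Ki.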
On the technique in general: In a radioligand displacement assay an active substance lowers the binding of a labelled ligand.

A short description of assay [2]: Displacement of [3H]epibatidine from rat cerebral cortex membrane alpha4beta2* nAChR pretreated for 5 mins followed by [3H]epibatidine addition after overnight incubation by beta counter. Summed up: (§1)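 Competition binding using [3H]epibatidine for rat cortex α4β2* and human α3β4 from transfected cells, and [125I]α-bungarotoxin for rat hippocampus α7*. Kd from three saturation experiments and Ki from three competition experiments. Fitted by nonlinear least squares (LIGAND) with an F test.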

A short description of assay [3]: Displacement of [125I]alpha-bungarotoxin from rat hippocampus membrane alpha7* nAChR pretreated for 5 mins followed by [125I]alpha-bungarotoxin addition after overnight incubation by gamma counter. An outline of the steps:
as §1

A further assay is filed under the species Rattus norvegicus. The assay is described as follows: Selectivity ratio of Ki for displacement of [125I]alpha-bungarotoxin from rat hippocampus membrane alpha7* nAChR to Ki for displacement of [3H]epibatidine from rat cerebral cortex membrane alpha4beta2* nAChR. Summed up: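 Ki for rat hippocampal α7* ([125I]α-bungarotoxin competition) divided by Ki for rat cortical α4β2* ([3H]epibatidine competition). Each Ki comes from three competition experiments analysed by nonlinear least squares.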

For assay [4], the target named is T1, Neuronal acetylcholine receptor; alpha3/beta4 (Homo sapiens, UniProt P30926+P32297). In words: Antagonist activity at human alpha3beta4 nAChR expressed in GH4CL cells by whole-cell patch clamp method. The assay is classed as cell-based. On the technique in general: In patch-clamp work, channel activity is measured electrically.
Assay [5] concerns the target T1, Neuronal acetylcholine receptor; alpha3/beta4. In words: Displacement of [3H]epibatidine from human alpha3beta4 nAChR expressed in HEK293 cells pretreated for 5 mins followed by [3H]epibatidine addition after overnight incubation by beta counter. Type of assay: cell-based. Summed up: as §1
Assay [6] shares this target. In words: Partial agonist activity at human alpha3beta4 nAChR expressed in GH4CL cells by whole-cell patch clamp method. Type of assay: cell-based. Summed up:
(§2)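 Human receptor transiently transfected into GH4C1 pituitary cells. Agonist concentrations applied in sequence. Peak currents normalized to the 1 mM ACh response on the same cell. Fitted to a Hill equation, I = Imax([C]^nH/(EC50^nH+[C]^nH)), to give EC50, Imax and Hill coefficient.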

In assay [7] the target is T2, Neuronal acetylcholine receptor; alpha4/beta2 (Homo sapiens, UniProt P17787+P43681). The assay is described as follows: Partial agonist activity at human alpha4beta2 nAChR expressed in GH4CL cells by whole-cell patch clamp method. The assay is classed as cell-based. Summed up: as §2
The target of assay [8] is T2, Neuronal acetylcholine receptor; alpha4/beta2. The assay is described as follows: Antagonist activity at human alpha4beta2 nAChR expressed in GH4CL cells by whole-cell patch clamp method. The assay is classed as cell-based.
Assay [9] has the same target. In words: Partial agonist activity at human alpha4beta2 nAChR expressed in GH4CL cells by whole-cell patch clamp method relative to acetylcholine. The assay is classed as cell-based. Summed up:
as §2

Assay [10] concerns the target Neuronal acetylcholine receptor; alpha4/beta2 (Rattus norvegicus, UniProt P09483+P12390). The assay is described as follows: Displacement of [3H](-)cytisine from rat whole brain alpha4beta2 nAChR.

T1 sequence (P30926 whole entry): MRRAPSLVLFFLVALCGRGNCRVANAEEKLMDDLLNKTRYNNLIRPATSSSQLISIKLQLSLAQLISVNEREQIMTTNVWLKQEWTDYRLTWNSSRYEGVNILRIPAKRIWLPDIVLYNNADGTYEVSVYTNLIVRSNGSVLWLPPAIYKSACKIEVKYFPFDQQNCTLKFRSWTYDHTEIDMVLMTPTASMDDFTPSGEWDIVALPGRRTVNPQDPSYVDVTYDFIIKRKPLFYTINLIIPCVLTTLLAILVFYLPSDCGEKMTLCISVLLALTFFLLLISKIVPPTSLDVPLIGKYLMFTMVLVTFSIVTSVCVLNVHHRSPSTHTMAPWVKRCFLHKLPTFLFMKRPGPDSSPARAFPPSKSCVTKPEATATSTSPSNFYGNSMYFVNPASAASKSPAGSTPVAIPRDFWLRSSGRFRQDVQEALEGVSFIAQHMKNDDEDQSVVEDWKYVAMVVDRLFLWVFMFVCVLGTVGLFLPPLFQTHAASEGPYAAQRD
T1 sequence (P32297 whole entry): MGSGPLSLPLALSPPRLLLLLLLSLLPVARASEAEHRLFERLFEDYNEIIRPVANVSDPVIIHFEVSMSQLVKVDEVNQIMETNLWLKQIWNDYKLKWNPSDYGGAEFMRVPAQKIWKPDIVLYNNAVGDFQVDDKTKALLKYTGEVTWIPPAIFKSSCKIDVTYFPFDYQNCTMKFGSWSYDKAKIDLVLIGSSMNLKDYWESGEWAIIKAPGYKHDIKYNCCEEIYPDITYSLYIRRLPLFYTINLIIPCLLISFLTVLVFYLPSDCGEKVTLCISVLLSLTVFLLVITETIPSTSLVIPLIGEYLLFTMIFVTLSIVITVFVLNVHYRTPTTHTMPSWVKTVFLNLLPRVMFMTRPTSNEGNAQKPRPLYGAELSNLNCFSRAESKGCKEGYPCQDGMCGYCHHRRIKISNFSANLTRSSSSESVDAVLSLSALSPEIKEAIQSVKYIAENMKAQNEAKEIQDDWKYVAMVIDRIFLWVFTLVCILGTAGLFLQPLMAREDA
T2 sequence (P17787 whole entry): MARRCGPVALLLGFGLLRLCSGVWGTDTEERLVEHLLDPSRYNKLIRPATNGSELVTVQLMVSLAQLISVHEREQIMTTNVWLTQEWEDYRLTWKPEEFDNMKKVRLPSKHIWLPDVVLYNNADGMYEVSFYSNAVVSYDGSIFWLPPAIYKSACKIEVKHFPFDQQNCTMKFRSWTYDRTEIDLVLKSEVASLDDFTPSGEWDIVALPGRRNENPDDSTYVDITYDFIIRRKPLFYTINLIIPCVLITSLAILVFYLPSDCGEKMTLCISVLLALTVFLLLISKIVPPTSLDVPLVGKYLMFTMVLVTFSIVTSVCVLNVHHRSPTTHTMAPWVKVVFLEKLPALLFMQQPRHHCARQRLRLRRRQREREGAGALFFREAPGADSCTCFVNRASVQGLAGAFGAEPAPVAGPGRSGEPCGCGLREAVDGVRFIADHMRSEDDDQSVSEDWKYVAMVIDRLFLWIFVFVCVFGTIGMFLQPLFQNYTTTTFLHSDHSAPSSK
T2 sequence (P43681 whole entry): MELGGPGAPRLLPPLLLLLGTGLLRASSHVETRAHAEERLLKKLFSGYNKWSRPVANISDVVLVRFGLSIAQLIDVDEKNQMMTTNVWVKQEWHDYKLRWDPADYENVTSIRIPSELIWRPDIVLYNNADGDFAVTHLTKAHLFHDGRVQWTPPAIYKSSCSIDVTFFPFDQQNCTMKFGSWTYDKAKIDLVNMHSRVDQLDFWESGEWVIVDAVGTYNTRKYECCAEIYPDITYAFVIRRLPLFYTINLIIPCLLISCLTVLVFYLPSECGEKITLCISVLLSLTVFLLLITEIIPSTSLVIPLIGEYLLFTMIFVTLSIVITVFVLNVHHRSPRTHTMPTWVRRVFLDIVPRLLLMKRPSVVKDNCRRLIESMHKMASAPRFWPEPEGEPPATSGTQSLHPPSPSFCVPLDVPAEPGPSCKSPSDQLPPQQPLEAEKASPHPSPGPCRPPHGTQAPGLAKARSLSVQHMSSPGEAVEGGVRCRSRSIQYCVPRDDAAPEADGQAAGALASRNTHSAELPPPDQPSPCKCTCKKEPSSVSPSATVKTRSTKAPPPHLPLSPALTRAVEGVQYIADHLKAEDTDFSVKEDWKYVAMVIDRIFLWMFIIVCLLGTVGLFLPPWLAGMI
Sequence of Neuronal acetylcholine receptor; alpha4/beta2 (Rattus norvegicus, UniProt P09483+P12390) (P09483 whole entry): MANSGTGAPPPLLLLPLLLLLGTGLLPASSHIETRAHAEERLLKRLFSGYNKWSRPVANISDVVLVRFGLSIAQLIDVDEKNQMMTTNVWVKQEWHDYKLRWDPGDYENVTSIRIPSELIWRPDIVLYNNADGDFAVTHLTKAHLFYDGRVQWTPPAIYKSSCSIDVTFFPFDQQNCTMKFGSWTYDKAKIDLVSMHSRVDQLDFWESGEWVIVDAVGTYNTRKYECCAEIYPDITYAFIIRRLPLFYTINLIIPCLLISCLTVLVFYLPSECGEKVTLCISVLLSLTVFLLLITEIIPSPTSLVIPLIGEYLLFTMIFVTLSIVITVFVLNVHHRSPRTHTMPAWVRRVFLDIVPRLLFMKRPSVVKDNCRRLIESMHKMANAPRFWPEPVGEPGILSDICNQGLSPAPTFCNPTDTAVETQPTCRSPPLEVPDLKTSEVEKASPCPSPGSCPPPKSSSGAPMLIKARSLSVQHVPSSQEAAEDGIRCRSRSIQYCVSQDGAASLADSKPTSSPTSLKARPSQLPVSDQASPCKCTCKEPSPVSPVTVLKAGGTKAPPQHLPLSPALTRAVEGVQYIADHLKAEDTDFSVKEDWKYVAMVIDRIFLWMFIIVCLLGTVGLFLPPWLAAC
Sequence of Neuronal acetylcholine receptor; alpha4/beta2 (Rattus norvegicus, UniProt P09483+P12390) (P12390 whole entry): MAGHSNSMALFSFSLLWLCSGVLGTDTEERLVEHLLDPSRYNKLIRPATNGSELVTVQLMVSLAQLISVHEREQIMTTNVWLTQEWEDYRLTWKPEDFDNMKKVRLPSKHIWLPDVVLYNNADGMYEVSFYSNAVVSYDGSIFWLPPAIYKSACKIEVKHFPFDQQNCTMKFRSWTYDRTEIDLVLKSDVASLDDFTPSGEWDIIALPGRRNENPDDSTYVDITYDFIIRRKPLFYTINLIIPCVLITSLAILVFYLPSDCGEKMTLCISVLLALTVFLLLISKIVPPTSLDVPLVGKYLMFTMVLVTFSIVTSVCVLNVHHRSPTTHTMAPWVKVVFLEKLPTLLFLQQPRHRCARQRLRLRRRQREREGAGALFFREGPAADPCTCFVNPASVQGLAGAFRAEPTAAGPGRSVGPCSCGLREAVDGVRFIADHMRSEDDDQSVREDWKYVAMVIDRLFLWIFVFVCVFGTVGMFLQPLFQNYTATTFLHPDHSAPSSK

The Ki is the dissociation constant of the complex between target and ligand, obtained from inhibition or displacement. For `C[C@@H](Oc1cccc(O)c1)[C@@H]1CCCN1C`, the Ratio Ki turned out to be 23 in assay [1] and 5 in the assay filed under Rattus norvegicus. The Ki in assay [2] was determined as 0.011 µM; in assay [3], 0.057 µM.

The IC50 is the concentration at which inhibition is half-maximal. Read a high IC50 as weaker potency. `CN1CCC[C@H]1[C@@H]1COc2ccccc2O1`: the Ratio Ki came to 5 in [1] and 81 in the assay filed under Rattus norvegicus. Moreover, the concentration for half-maximal inhibition (IC50) in assay [4] lay in the range of 2.78 to 2.8 µM; in assay [8], 5.36 to 5.4 µM. The Ki was 0.26 µM in assay [2], 21 µM in [3] and 1.2 µM in assay [5]. The result in assay [6] and in assay [7] was inactive.

In general, EC50 refers to the concentration needed to bring the measured effect to its halfway point. A high value points to weaker potency. As for `CN1CCC[C@H]1[C@@H]1COc2ncccc2O1`, the Ratio Ki was 39 in [1] and 215 in the assay listed under Rattus norvegicus. In addition, the figures for the Ki in [2], in assay [3] and in assay [5] were 0.41 µM, 89 µM and 16.2 µM, respectively. Also, the %max in [9] came to 24.2%. The concentration giving a half-maximal response (EC50) in [7] stood at 10.1 µM.

On to `COc1ccc(O)cc1OC[C@@H]1CCCN1C`, for which the Ratio Ki in [1] amounted to 14; in the assay listed under Rattus norvegicus it was 60. In addition, the Ki turned out to be 0.019 µM in assay [2] and 1.15 µM in [3].

As for `CN1CCC[C@H]1[C@H]1COc2ncccc2O1`, the Ki was 30.4 µM in assay [2], more than 10 µM in assay [3] and 22 µM in assay [5].

As for `CN1CCC[C@H]1[C@@H]1COc2ccncc2O1`, the inhibitory constant (Ki) in [2] was determined as 1.64 µM; in [5] it was 5.8 µM.

Turning to `CN1CCC[C@H]1c1cc2ccccc2o1`, the affinity in assay [10], expressed as Ki, was 0.16 µM.

On to `CN1CCC[C@H]1[C@H]1COc2cccnc2O1`, for which the Ki in [2] was determined as 30 µM; in [3], 12 µM.

Regarding `CN1CCC[C@H]1[C@H]1COc2ccccc2O1`, the inhibition constant Ki in assay [2] worked out at 0.47 µM; in assay [3], 14.6 µM; in assay [5], 8.2 µM.

Regarding `CN1CCC[C@H]1[C@@H]1COc2cccnc2O1`, the Ki was determined as 43 µM in assay [2] and 24 µM in assay [3].

As for `CN1CCC[C@H]1[C@H]1COc2ccc(O)cc2O1`, the Ratio Ki in [1] worked out at 26; in the assay listed under Rattus norvegicus, 36. The results for the Ki in assay [2], in [3] and in [5] were 0.012 µM, 0.43 µM and 0.31 µM, respectively.

Turning to `CN1CCC[C@H]1[C@H]1COc2ccncc2O1`, the inhibition constant (Ki) was 3.6 µM in assay [2] and 8.9 µM in assay [5].
